Experimental data from different studies.
Compare with care: the assays were run in different laboratories.
Observed: cell growth or viability

Structure (SMILES) | cell line | assay | setting | endpoint | value
Cc1cc(C)c(CNC(=O)c2cc(Cl)c3c(c2C)O[C@@](C)([C@H]2CC[C@H](N(C)C)CC2)O3)c(=O)[nH]1 | HT-1376 | ATP luminescence | 18 days | GI50 | 0.018 µM
C=CC(=O)NC1CCN(c2ncc3ncnc(Nc4ccc(Oc5ccc6c(c5)ncn6C)c(C)c4)c3n2)CC1 | COR-L88 | – | – | EC50 | 0.313 µM
C=CC[C@@H]1/C=C(\C)C[C@H](C)C[C@H](OC)[C@H]2O[C@@](O)(C(=O)C(=O)N3CCCC[C@H]3C(=O)O[C@H](/C(C)=C/[C@@H]3CC[C@@H](O)[C@H](OC)C3)[C@H](C)[C@@H](O)CC1=O)[C@H](C)C[C@@H]2OC | K562 | MTT | 72 h | GI50 | > 1 µM
C=CC(=O)c1cccnc1Nc1cccc(C(F)(F)F)c1 | HCT-15 | SRB | 48 h | GI50 | 15.5 µM
C=CC(=O)N1CCN(c2nc(=O)n(-c3c(C)ccnc3C(C)C)c3nc(-c4c(O)cccc4F)c(F)cc23)[C@@H](C)C1 | NCI-H1373 | ATP luminescence | – | IC50 | 0.0484 µM
COc1cc2c3c(n(CCCNCCO)c(=O)c2cc1OC)-c1nc2c(cc1C3=O)OCO2 | K562 | MTS | 72 h | IC50 | 0.196 µM
O=C(O)c1ccccc1Nc1cccc(C(F)(F)F)c1 | HCT-15 | SRB | 48 h | GI50 | > 30 µM
COc1cc2c3c(n(CCCNC(C)C)c(=O)c2cc1OC)-c1nc2c(cc1C3=O)OCO2 | K562 | MTS | 72 h | IC50 | 0.182 µM
COc1ccc(N)cc1-c1c[nH]c2ncc(-c3cncc(C(=O)N(C)C)c3)cc12 | K562 | MTT | 72 h | GI50 | 0.175 µM
CC(C)C[C@@H]1NC(=O)[C@@H](N(C)C(=O)[C@@H](NC(=O)[C@@H]2C[C@@H](F)CN2C(=O)C2(C(F)(F)F)CC(F)(F)C2)C2CC2)CCCCNC(=O)C(C)(C)NC(=O)[C@H](Cc2cc(Cl)nn2-c2ccccc2)N(C)C1=O | NCI-H446 | MTT | 5 days | GI50 | 4.4 µM
C=C(F)C(=O)N1CCN(c2nc(OC[C@@H]3CCCN3C)nc3c2CCN(c2cccc4cccc(Cl)c24)C3)C[C@@H]1CC#N | HCT-15 | ATP luminescence | 3D culture | IC50 | > 1 µM
COc1ccc(OCc2ccc([N+](=O)[O-])cc2)cc1-c1c[nH]c2ncc(-c3cncc(C(=O)N(C)C)c3)cc12 | K562 | MTT | 72 h | GI50 | 0.697 µM
CCNCCCn1c2c(c3cc(OC)c(OC)cc3c1=O)C(=O)c1cc3c(nc1-2)OCO3 | K562 | MTS | 72 h | IC50 | 0.158 µM
O=C(Nc1ccc(OC(F)(F)Cl)cc1)c1cnc(N2CC[C@@H](O)C2)c(-c2cc[nH]n2)c1 | K562 | MTT | 72 h | GI50 | 0.00072 µM
O=C(NO)c1ccc(CNc2nc3cccc(-c4ccc5c(c4)OCO5)n3n2)cc1 | SN12C | SRB | – | GI50 | 0.72 µM
C=CS(=O)(=O)Nc1ccc(OC)c(-c2c[nH]c3ncc(-c4cncc(C(=O)N(C)C)c4)cc23)c1 | K562 | MTT | 72 h | GI50 | > 1 µM
CCCN1C(=O)[C@H](CC(C)C)NC(=O)[C@@H](N(C)C(=O)[C@H](CC2CCC2)NC(=O)[C@@H]2C[C@@H](F)CN2C(=O)[C@@](C)(O)C(F)(F)F)CCCCNC(=O)C2(CC2)NC(=O)[C@@H]1Cc1cc(Cl)ccc1Cl | NCI-H446 | MTT | 5 days | GI50 | 0.028 µM
